The target in data set [1] is T1, Human immunodeficiency virus type 1 reverse transcriptase (Human immunodeficiency virus 1, UniProt Q72547). The data set can be described thus: Inhibition of HIV1 wild-type reverse transcriptase by scintillation counting assay.
Another data set has as its target Cytochrome P450 3A4 (Homo sapiens, UniProt P08684). The data set is described as follows: Inhibition of recombinant CYP3A4. It counts as ADME. A digest of the protocol:
(§1)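 Fluorogenic assay using 7-benzyloxy-4-(trifluoromethyl)-coumarin as substrate; IC50 reported in micromolar.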

Data set [2] deals with Human immunodeficiency virus 1. The data set is described as follows: Antiviral activity against HIV1 with reverse transcriptase K103N/Y181C mutation in human MT4 cells assessed as reduction of virus-induced cytopathic effect. Particulars: Human immunodeficiency virus 1, MT4. It counts as functional, organism-based. The procedure, abridged: (§2)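 MT4 cells infected with HIV-1 and incubated with compound in the presence of 10% fetal bovine serum. Read-out is the reduction of virus-induced cytopathic effect. EC50 derived; each value is the mean of at least two independent assays.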

Data set [3] deals with Human immunodeficiency virus type 1 reverse transcriptase (Human immunodeficiency virus 1, UniProt Q72547, K103N). The data set is described as follows: Inhibition of HIV1 reverse transcriptase K103N mutant by scintillation counting assay.
Data set [4] concerns the target T1, Human immunodeficiency virus type 1 reverse transcriptase. The data set is described as follows: Binding affinity to HIV1 wild-type reverse transcriptase by surface plasmon resonance spectroscopy. A general note: SPR reads the build-up and loss of mass on a sensor chip optically.
Another data set relates to Rattus norvegicus. The data set is described as follows: AUC in rat at 5 mg/kg, po. The format is ADME, organism-based, Plasma. Details: dose 5 mg/kg, route oral. Particulars: in vivo. The procedure, abridged: (§3)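 Rats dosed orally at 5 mg/kg; plasma Cmax and AUC determined.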
The subject of data set [5] is Human immunodeficiency virus 1. The data set can be described thus: Antiviral activity against HIV1 in human MT4 cells assessed as reduction of viral-induced cytopathic effect in presence of human serum. The format is functional, organism-based. The conditions noted are these: Human immunodeficiency virus 1, MT4. A digest of the protocol:
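HIV-1-infected MT4 cells incubated with compound in presence of 40% human serum; reduction of viral cytopathic effect measured; EC50 derived.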
A general note: Cytopathic effects are the visible damage that an infection or toxin causes in cultured cells.

For the next data set, the system named is Canis familiaris. The data set is described as follows: AUC in dog at 5 mg/kg, po. It counts as ADME, organism-based, Canis lupus familiaris, Plasma. More on the design: dose 5 mg/kg, route oral. The conditions noted are these: in vivo.
Data set [6] concerns Human immunodeficiency virus 1. The data set is described as follows: Antiviral activity against HIV1 with reverse transcriptase G190A mutation in human MT4 cells assessed as reduction of virus-induced cytopathic effect. It counts as functional, organism-based. The conditions noted are these: Human immunodeficiency virus 1, MT4. A digest of the protocol:
as §2

Data set [7] relates to Human immunodeficiency virus 1. The data set can be described thus: Antiviral activity against HIV1 with reverse transcriptase K103N/L100I mutation in human MT4 cells assessed as reduction of virus-induced cytopathic effect. The conditions noted are these: Human immunodeficiency virus 1, MT4. The format is functional, organism-based. A digest of the protocol: as §2
Data set [8] can be described thus: Half life in dog at 2.5 mg/kg, iv. It counts as ADME, organism-based, Canis lupus familiaris. More on the design: dose 2.5 mg/kg, route intravenous. The conditions noted are these: in vivo.
Another data set addresses T2, Cytochrome P450 1A2 (Homo sapiens, UniProt P05177).
T2 sequence (P05177 whole entry): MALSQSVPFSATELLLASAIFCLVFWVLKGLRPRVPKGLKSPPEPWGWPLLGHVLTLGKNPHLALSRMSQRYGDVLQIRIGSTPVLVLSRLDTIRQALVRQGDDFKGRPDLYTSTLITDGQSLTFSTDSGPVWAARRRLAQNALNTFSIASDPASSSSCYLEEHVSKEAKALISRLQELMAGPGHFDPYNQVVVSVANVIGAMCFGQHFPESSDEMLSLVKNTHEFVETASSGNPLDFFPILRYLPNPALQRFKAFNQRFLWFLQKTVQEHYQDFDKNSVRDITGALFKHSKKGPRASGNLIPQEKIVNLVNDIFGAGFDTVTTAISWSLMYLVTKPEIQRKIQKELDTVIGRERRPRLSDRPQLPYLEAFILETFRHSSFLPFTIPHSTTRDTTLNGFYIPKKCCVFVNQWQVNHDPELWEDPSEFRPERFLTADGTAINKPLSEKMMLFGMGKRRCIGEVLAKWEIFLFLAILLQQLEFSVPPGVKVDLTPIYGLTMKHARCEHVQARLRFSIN
The data set can be described thus: Inhibition of CYP1A2. The format is ADME. The procedure, abridged:
as §1

A short description of data set [9]: Cmax in dog at 5 mg/kg, po. The format is ADME, organism-based, Canis lupus familiaris. Particulars: in vivo. More on the design: dose 5 mg/kg, route oral.
For another data set, the target named is Cytochrome P450 2C19 (Homo sapiens, UniProt P33261). The data set is described as follows: Inhibition of CYP2C19. It counts as ADME. The procedure, abridged:
as §1

Data set [10] in a line: Half life in rat at 2.5 mg/kg, iv. Details: dose 2.5 mg/kg, route intravenous. The format is ADME, organism-based. The conditions noted are these: in vivo. The procedure, abridged: (§4)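 Rats given 2.5 mg/kg intravenously; half-life determined; apparent oral bioavailability calculated relative to oral dosing.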
A short description of data set [11]: Bioavailability in rat at 2.5 mg/kg, iv. The conditions noted are these: in vivo. The format is ADME, organism-based. A digest of the protocol:
as §4

Data set [12] is described as follows: Cmax in rat at 5 mg/kg, po. The format is ADME, organism-based. The conditions noted are these: in vivo. Details: dose 5 mg/kg, route oral. The procedure, abridged: as §3
A further data set has as its target Cytochrome P450 2D6 (Homo sapiens, UniProt P10635). The data set can be described thus: Inhibition of CYP2D6. The format is ADME. A digest of the protocol:
as §1

A further data set addresses Cytochrome P450 2C9 (Homo sapiens, UniProt P11712). The data set can be described thus: Inhibition of CYP2C9. The format is ADME. The procedure, abridged:
as §1

Data set [13] in a line: Bioavailability in dog at 2.5 mg/kg, iv. The format is ADME, organism-based, Canis lupus familiaris. The conditions noted are these: in vivo.
Data set [14] addresses Human immunodeficiency virus type 1 reverse transcriptase (Human immunodeficiency virus 1, UniProt Q72547, Y181C). The data set is described as follows: Inhibition of HIV1 reverse transcriptase Y181C mutant by scintillation counting assay.
The subject of data set [15] is Human immunodeficiency virus 1. The data set is described as follows: Antiviral activity against HIV1 with reverse transcriptase Y181C mutation in human MT4 cells assessed as reduction of virus-induced cytopathic effect. It counts as functional, organism-based. The conditions noted are these: Human immunodeficiency virus 1, MT4. A digest of the protocol:
as §2

In data set [16] the test system is Human immunodeficiency virus 1. The data set is described as follows: Antiviral activity against HIV1 with reverse transcriptase K103N mutation in human MT4 cells assessed as reduction of virus-induced cytopathic effect. It counts as functional, organism-based. The conditions noted are these: Human immunodeficiency virus 1, MT4. The procedure, abridged:
as §2

Data set [17] concerns Human immunodeficiency virus 1. The data set is described as follows: Antiviral activity against HIV1 in human MT4 cells assessed as reduction of viral-induced cytopathic effect. It counts as functional, organism-based. The conditions noted are these: Human immunodeficiency virus 1, MT4.

Sequence of Cytochrome P450 3A4 (P08684 whole entry): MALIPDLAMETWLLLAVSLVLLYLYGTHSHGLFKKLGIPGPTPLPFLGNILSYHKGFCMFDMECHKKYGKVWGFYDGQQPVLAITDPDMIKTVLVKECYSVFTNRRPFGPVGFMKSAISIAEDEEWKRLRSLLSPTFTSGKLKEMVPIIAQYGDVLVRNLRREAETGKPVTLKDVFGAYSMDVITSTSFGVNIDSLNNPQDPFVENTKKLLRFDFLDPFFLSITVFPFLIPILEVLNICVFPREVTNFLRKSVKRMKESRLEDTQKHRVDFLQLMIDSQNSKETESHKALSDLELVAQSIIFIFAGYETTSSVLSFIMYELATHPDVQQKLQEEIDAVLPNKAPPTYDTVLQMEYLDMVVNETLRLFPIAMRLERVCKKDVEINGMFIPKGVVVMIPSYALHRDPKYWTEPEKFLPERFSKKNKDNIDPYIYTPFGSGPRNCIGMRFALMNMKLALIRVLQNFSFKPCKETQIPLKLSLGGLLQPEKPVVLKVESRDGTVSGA
Sequence of Cytochrome P450 2C19 (P33261 whole entry): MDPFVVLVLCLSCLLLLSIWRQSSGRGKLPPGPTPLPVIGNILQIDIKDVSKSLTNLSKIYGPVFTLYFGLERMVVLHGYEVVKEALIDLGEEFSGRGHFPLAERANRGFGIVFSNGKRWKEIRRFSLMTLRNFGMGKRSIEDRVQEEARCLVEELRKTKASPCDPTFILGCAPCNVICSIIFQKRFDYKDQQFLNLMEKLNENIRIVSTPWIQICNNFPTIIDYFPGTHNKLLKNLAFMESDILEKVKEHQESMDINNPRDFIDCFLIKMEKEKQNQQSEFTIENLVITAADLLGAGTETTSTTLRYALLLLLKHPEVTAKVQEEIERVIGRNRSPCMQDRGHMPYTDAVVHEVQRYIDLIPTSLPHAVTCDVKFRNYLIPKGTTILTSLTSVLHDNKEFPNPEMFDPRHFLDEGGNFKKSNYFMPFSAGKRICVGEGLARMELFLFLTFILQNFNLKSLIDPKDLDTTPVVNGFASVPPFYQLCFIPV
Sequence of Cytochrome P450 2C9 (P11712 whole entry): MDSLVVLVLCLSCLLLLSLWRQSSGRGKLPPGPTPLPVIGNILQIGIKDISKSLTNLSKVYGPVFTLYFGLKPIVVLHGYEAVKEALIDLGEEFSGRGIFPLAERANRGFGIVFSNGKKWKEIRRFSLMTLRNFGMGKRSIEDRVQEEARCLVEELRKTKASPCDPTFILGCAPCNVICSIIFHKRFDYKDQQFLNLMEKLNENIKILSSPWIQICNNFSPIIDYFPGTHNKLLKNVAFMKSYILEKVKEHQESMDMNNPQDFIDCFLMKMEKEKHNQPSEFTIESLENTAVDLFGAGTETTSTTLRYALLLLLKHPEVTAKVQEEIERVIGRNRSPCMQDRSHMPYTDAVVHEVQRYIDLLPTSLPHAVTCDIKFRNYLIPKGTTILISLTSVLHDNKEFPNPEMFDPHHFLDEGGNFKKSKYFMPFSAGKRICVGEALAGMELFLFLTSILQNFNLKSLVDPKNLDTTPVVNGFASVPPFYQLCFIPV
Sequence of Cytochrome P450 2D6 (P10635 whole entry): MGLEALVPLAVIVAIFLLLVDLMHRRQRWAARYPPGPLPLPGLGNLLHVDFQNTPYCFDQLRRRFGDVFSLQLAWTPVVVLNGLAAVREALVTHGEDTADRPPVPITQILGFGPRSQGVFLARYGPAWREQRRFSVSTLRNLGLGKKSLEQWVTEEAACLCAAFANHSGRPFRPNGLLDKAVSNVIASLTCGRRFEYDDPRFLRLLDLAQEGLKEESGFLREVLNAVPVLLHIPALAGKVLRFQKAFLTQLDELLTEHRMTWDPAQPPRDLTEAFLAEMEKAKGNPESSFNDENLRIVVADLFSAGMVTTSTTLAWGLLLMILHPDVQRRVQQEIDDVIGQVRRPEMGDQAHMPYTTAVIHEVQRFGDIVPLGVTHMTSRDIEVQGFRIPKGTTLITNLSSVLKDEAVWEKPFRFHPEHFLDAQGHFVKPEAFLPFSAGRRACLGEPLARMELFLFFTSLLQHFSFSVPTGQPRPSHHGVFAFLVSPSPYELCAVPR

In general, IC50 refers to the concentration that inhibits the measured activity by half. `Cc1cc(Cl)cc(Oc2cccc(Cc3ccc(=O)[nH]n3)c2)c1` yielded an IC50 in data set [1] of 14000 nM.
For the molecule `O=c1ccc(Cc2cc(Oc3cccc(Cl)c3)c3occc3c2)n[nH]1`, the IC50 at Cytochrome P450 3A4 is 410 nM; in data set [1], 1000 nM.
As usually defined, the EC50 is the concentration that produces a half-maximal response. By Kd is commonly meant the constant that tells how readily two partners part at equilibrium. As a reminder, the half-life is how long it takes for the measured level to halve. A higher half-life goes with slow loss. By Cmax is commonly meant the peak of the concentration-time curve. For orientation: bioavailability means the share of a dose that reaches the circulation, judged against a reference dose that is usually intravenous. Lower therefore signals little systemic uptake. With `Cc1cc(Cc2ccc(Cl)c(Oc3cc(F)cc(C#N)c3)c2F)n[nH]c1=O`, the EC50 stood at 41 nM in data set [2]; 2 nM in [3]; 11 nM in data set [5]; 1 nM in [6]; 3 nM in data set [7]. Besides, binding in data set [4] was put at a Kd of 8.4 nM. In addition, the IC50 was 24000 nM on Cytochrome P450 3A4; above 50 µM against Cytochrome P450 1A2; 21 µM against Cytochrome P450 2C19; above 50 µM on Cytochrome P450 2D6; 8 µM on Cytochrome P450 2C9. Further, the values for the AUC with Rattus norvegicus and in the data set on Canis familiaris were 22.4 uM.hr/ml and 8.8 uM.hr/ml, respectively. Besides, the half-life in [8] is 384 min; in [10] it was 228 min. Further, the Cmax in data set [9] is 1470 nM; in [12], 2300 nM. Also, the bioavailability is 61% in [11] and 34% in data set [13].
For `Cc1cc(Cc2ccc(Cl)c(Oc3cc(C#N)cc(C#N)c3)c2F)n[nH]c1=O`, the EC50 came out at 19 nM in data set [2], 2 nM in [3], 7 nM in [5] and 1 nM in data set [6].
On to `O=c1ccc(Cc2cc(Cc3cccc(Cl)c3)c3occc3c2)n[nH]1`, for which the 50% inhibitory concentration (IC50) on Cytochrome P450 3A4 stood at 180 nM; in data set [1] it was 3900 nM.
In the case of `O=c1ccc(Cc2cccc(Oc3cccc(Cl)c3)c2)n[nH]1`, in [1], 21000 nM corresponded to half-maximal inhibition (IC50).
On to `O=c1ccc(Cc2ccc(Cl)c(Oc3ccccc3)c2F)n[nH]1`, for which the IC50 in data set [3] is 430 nM; in data set [14], 500 nM; in data set [1] it was 100 nM.
In data set [1], `Cc1ccc(Cc2ccc(=O)[nH]n2)cc1Oc1cccc(Cl)c1` yielded an IC50 of 640 nM.
Consider `O=C1Nc2ccc(Cl)cc2C(C#CC2CC2)(C(F)(F)F)O1` (single isomer, unassigned) [EFAVIRENZ], for which the EC50 in data set [2] was 83 nM; in data set [5], 19 nM; in data set [6] it was 6 nM; in [7] it was above 500 nM.
As for `O=C(c1cccc(Cl)c1)c1cc(Cc2ccc(=O)[nH]n2)cc2ccoc12`, the IC50 came to 600 nM at Cytochrome P450 3A4 and 8200 nM in data set [1].
With `Cc1cc(Cc2ccc(Cl)c(Oc3ccccc3)c2F)n[nH]c1=O`, the IC50 in [3] came out at 50 nM; in data set [14], 210 nM; in [1] it was 20 nM.
`O=c1ccc(Cc2ccc(Cl)c(Oc3ccccc3)c2)n[nH]1`: the values for the IC50 in data set [3], in data set [14] and in data set [1] were 3350 nM, 5490 nM and 520 nM, respectively.
As to `Cc1cc(Cc2ccc(Cl)c(Oc3ccccc3)c2)n[nH]c1=O`, the IC50 is 920 nM in data set [3], 2130 nM in data set [14] and 360 nM in [1].
For `O=C(c1ccc(Cl)cc1)c1cc(Cc2ccc(=O)[nH]n2)cc2ccoc12`, the IC50 worked out at 260 nM in data set [3], 360 nM in [14] and 400 nM in data set [1]. In addition, the values for the EC50 in data set [15], in [16] and in data set [17] were 210 nM, 70 nM and 80 nM, respectively.
Regarding `COc1cc(C#N)cc(Oc2c(Cl)ccc(Cc3cc(C)c(=O)[nH]n3)c2F)c1`, the EC50 in data set [2] was found to be 31 nM; in [5], 15 nM; in [6] it was 1 nM; in [7] it was 2 nM.
In the case of `O=c1ccc(Cc2ccc(Cl)c(Oc3cccc(Cl)c3)c2)n[nH]1`, the IC50 in data set [1] was found to be 100 nM.
